# Laboratory results from ChEMBL document CHEMBL1138762, “Novel cyclooxygenase-1 inhibitors discovered using affinity fingerprints” (J Med Chem, 2004).
# Target: T1, Prostaglandin G/H synthase 1 (Ovis aries, UniProt P05979)
# T1 sequence (P05979 whole entry): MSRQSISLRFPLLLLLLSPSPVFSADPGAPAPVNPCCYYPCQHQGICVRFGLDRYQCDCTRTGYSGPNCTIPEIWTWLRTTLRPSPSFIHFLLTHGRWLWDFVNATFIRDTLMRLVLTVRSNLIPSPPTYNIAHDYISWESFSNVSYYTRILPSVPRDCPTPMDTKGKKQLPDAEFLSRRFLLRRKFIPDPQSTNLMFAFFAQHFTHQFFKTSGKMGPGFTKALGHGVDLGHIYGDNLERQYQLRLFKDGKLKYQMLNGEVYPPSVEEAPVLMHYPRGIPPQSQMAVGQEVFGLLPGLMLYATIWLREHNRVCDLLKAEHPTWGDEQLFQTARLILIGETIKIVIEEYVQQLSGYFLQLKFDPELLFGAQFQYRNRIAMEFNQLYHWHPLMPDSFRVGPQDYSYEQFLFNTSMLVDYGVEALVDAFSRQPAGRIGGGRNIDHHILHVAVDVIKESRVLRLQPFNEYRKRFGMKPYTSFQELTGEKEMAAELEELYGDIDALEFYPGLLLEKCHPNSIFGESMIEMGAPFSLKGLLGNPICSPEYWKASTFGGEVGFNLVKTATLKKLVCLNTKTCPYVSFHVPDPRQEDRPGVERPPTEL
# Experiment: In vitro inhibitory activity against ovine cyclooxygenase-1 (COX-1)
# Conditions: not given
# Outline: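 Ovine COX-1 (0.17 unit/μL final) with heme (1 μM final) in Tris-HCl pH 8 buffer, preincubated with compound 10 min at room temperature. Started with saturating TMPD, then arachidonic acid to 10 μM, 5 min at room temperature. Absorbance increase at 590 nm. Half-log steps over −log[M] 9.0–3.5, DMSO 3% final. IC50 from nonlinear Hill fit, mean ± SEM of 2–5 determinations.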
row,Compound,IC50
1,COc1c(O)ccc2c1oc1ccccc12,29 µM
2,O=C(c1ccccc1)c1ccc(O)c(C(=O)c2ccccc2)c1O,6 µM
3,O=C(Nc1ccccc1O)c1ccccc1Cl,69 µM

# Target: T2, Prostaglandin G/H synthase 1 (Ovis aries) (UniProt P05979)
# T2 sequence (whole entry): T1 sequence (P05979 whole entry)
# Experiment: In vitro inhibitory activity against ovine cyclooxygenase-1 (COX-1) at 200 uM; Inactive
# Conditions: not given
row,Compound,inhibition
1,CCCCC1C(=O)N(c2ccccc2)N(c2ccccc2)C1=O,< 50%
2,CC(C)Cc1ccc(C(C)C(=O)O)cc1 (configuration not stated),< 50%
3,COc1ccc2c(c1)c(CC(=O)O)c(C)n2C(=O)c1ccc(Cl)cc1,< 50%
4,COc1ccc2c(c1)c(CC(=O)OCC(=O)O)c(C)n2C(=O)c1ccc(Cl)cc1,< 50%
5,CC(C(=O)O)c1ccc(N2Cc3ccccc3C2=O)cc1 (configuration not stated),< 50%
6,CC(C(=O)O)c1cccc(C(=O)c2ccccc2)c1 (configuration not stated),< 50%
7,CC(C(=O)O)c1ccc(N2CC=CC2)c(Cl)c1 (configuration not stated),< 50%
8,COc1ccc2cc(CC(=O)O)ccc2c1,< 50%
9,Cc1cc(NC(=O)C2=C(O)c3ccccc3S(=O)(=O)N2C)no1,< 50%
10,CN1C(C(=O)Nc2ccccn2)=C(O)c2ccccc2S1(=O)=O,< 50%
11,COc1ccc2cc([C@H](C)C(=O)O)ccc2c1,< 50%
12,O=C(O)c1cc(-c2ccc(F)cc2F)ccc1O,< 50%
13,CCc1cccc2c3c([nH]c12)C(CC)(CC(=O)O)OCC3 (configuration not stated),< 50%

# Target: T2, Prostaglandin G/H synthase 1 (Ovis aries)
# Conditions: 200 uM
row,Compound,inhibition
1,O=C(O)Cc1ccccc1Nc1c(Cl)cccc1Cl,< 50%
